ChEMBL document CHEMBL1137710, “Synthesis and in vitro antitumor activity of new quinoxaline derivatives” (2009)

Experiments:
Format in all cases: functional
U-251 = assay: Growth inhibition of human U251 cells after 48 hrs by sulforhodamine B assay; settings: U-251, 48 h
Outline: (§1)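 Run in the NCI 60-human-tumour-cell-line panel, tested over a 5-log dose range. Dose–response curves gave three values per cell line, each as a log10 molar concentration: GI50 (50% inhibition of net cell growth), TGI (total inhibition of net growth) and LC50 (50% net cell death). The mean graph midpoint is the arithmetic mean over all lines, with insensitive lines entered at the highest concentration tested.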

SW-620 = assay: Growth inhibition of human SW620 cells after 48 hrs by sulforhodamine B assay; settings: SW-620, 48 h; outline: as §1
UACC-257 = assay: Growth inhibition of human UACC257 cells after 48 hrs by sulforhodamine B assay; settings: UACC-257, 48 h; outline: as §1
OVCAR-8 = assay: Growth inhibition of human OVCAR8 cells after 48 hrs by sulforhodamine B assay; settings: OVCAR-8, 48 h
Outline: (§2)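 NCI 60-human-tumor-cell-line panel, with compounds tested over a 5-log dose range. Values are taken from dose-response curves as log10 molar concentrations: GI50 is 50% net growth inhibition, TGI is total growth inhibition, and LC50 is 50% net cell death.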

LOX IMVI = assay: Growth inhibition of human LOXIMVI cells after 48 hrs by sulforhodamine B assay; outline: as §2
IGROV-1 = assay: Growth inhibition of human IGROV1 cells after 48 hrs by sulforhodamine B assay; settings: IGROV-1, 48 h; outline: as §2
NCI-H23 = assay: Growth inhibition of human NCI-H23 cells after 48 hrs by sulforhodamine B assay; settings: NCI-H23, 48 h; outline: as §2
NCI-H460 = assay: Anticancer activity against human NCI-H460 cells assessed as cell growth at 100 uM after 48 hrs by sulforhodamine B assay; settings: NCI-H460, 48 h, read-out: Activity
SK-MEL-5 = assay: Growth inhibition of human SK-MEL-5 cells after 48 hrs by sulforhodamine B assay; settings: SK-MEL-5, 48 h; outline: as §2
HCT-116 = assay: Growth inhibition of human HCT116 cells after 48 hrs by sulforhodamine B assay; settings: HCT-116, 48 h; outline: as §2
SF-268 [1] = assay: Anticancer activity against human SF268 cells assessed as cell growth at 100 uM after 48 hrs by sulforhodamine B assay; settings: SF-268, 48 h, read-out: Activity
MCF7 [2] = assay: Growth inhibition of human MCF7 cells after 48 hrs by sulforhodamine B assay; settings: MCF7, 48 h; outline: as §2
SF-295 = assay: Growth inhibition of human SF295 cells after 48 hrs by sulforhodamine B assay; settings: SF-295, 48 h; outline: as §2
MCF7 [3] = assay: Anticancer activity against human MCF7 cells assessed as cell growth at 100 uM after 48 hrs by sulforhodamine B assay; settings: MCF7, 48 h, read-out: Activity
A549 = assay: Growth inhibition of human A549 cells after 48 hrs by sulforhodamine B assay; settings: A549, 48 h; outline: as §2
OVCAR-5 = assay: Growth inhibition of human OVCAR5 cells after 48 hrs by sulforhodamine B assay; settings: OVCAR-5, 48 h; outline: as §2
[4] = Growth inhibition of human Hs 578T cells after 48 hrs by sulforhodamine B assay; outline: as §2
SF-268 [5] = assay: Growth inhibition of human SF268 cells after 48 hrs by sulforhodamine B assay; settings: SF-268, 48 h; outline: as §2
PC-3 = assay: Growth inhibition of human PC3 cells after 48 hrs by sulforhodamine B assay; settings: PC-3, 48 h; outline: as §2
RXF 393 = assay: Growth inhibition of human RXF393 cells after 48 hrs by sulforhodamine B assay; settings: RXF 393, 48 h; outline: as §2
SK-MEL-2 = assay: Growth inhibition of human SK-MEL-2 cells after 48 hrs by sulforhodamine B assay; settings: SK-MEL-2, 48 h; outline: as §2
NCI-H322M = assay: Growth inhibition of human NCI-H322M cells after 48 hrs by sulforhodamine B assay; outline: as §2
SK-MEL-28 = assay: Growth inhibition of human SK-MEL-28 cells after 48 hrs by sulforhodamine B assay; settings: SK-MEL-28, 48 h; outline: as §2
MDA-MB-435 = assay: Growth inhibition of human MDA-MB-435 cells after 48 hrs by sulforhodamine B assay; settings: MDA-MB-435, 48 h; outline: as §2
COLO 205 = assay: Growth inhibition of human COLO205 cells after 48 hrs by sulforhodamine B assay; settings: COLO 205, 48 h; outline: as §2
DU-145 = assay: Growth inhibition of human DU145 cells after 48 hrs by sulforhodamine B assay; settings: DU-145, 48 h; outline: as §2
[6] = Growth inhibition of human […] cells after 48 hrs by sulforhodamine B assay; outline: as §2
SNB-19 = assay: Growth inhibition of human SNB19 cells after 48 hrs by sulforhodamine B assay; settings: SNB-19, 48 h; outline: as §1
[7] = read-out: pLC50 (the source's name) (converted)

Compound: COc1ccc(Sc2nc3cc(N)cc(N)c3nc2-c2ccccc2)cc1
- GI50 (U-251): > 100 µM
- LC50 (50% net cell kill) (U-251): > 100 µM
- TGI (U-251; read-out: pTGI (converted)): > 100 µM
- GI50 (SW-620): 26.3 µM
- CC50 (SW-620; [7]): > 100 µM
- TGI (SW-620; read-out: pTGI (converted)): > 100 µM
- GI50 (UACC-257): 43.7 µM
- CC50 (UACC-257; [7]): > 100 µM
- TGI (UACC-257; read-out: pTGI (converted)): > 100 µM
- GI50 (OVCAR-8): > 100 µM
- CC50 (OVCAR-8; [7]): > 100 µM
- TGI (OVCAR-8; read-out: pTGI (converted)): > 100 µM
- GI50 (LOX IMVI): 51.3 µM
- LC50 (LOX IMVI): > 100 µM
- TGI (LOX IMVI; read-out: pTGI (converted)): > 100 µM
- CC50 (IGROV-1; [7]): > 100 µM
- TGI (IGROV-1; read-out: pTGI (converted)): > 100 µM
- GI50 (NCI-H23): > 100 µM
- LC50 (50% net cell kill concentration) (NCI-H23): > 100 µM
- TGI (NCI-H23; read-out: pTGI (converted)): > 100 µM
- growth at 100 µM (NCI-H460): 0%
- GI50 (SK-MEL-5): 24 µM
- CC50 (SK-MEL-5; [7]): > 100 µM
- TGI (SK-MEL-5; read-out: pTGI (converted)): > 100 µM
- GI50 (HCT-116): 14.8 µM
- LC50 (concentration causing 50% net cell death) (HCT-116): > 100 µM
- TGI (HCT-116; read-out: pTGI (converted)): > 100 µM
- growth at 100 µM (SF-268 [1]): 7%
- GI50 (MCF7 [2]): 16.6 µM
- CC50 (MCF7 [2]; [7]): > 100 µM
- TGI (MCF7 [2]; read-out: pTGI (converted)): > 100 µM
- GI50 (SF-295): > 100 µM
- LC50 (50% net cell kill) (SF-295): > 100 µM
- TGI (SF-295; read-out: pTGI (converted)): > 100 µM
- growth at 100 µM (MCF7 [3]): 8%
- GI50 (A549): 42.7 µM
- LC50 (A549): > 100 µM
- TGI (A549; read-out: pTGI (converted)): > 100 µM
- GI50 (OVCAR-5): > 100 µM
- CC50 (OVCAR-5; [7]): > 100 µM
- TGI (OVCAR-5; read-out: pTGI (converted)): > 100 µM
- GI50 [4]: > 100 µM
- CC50 [4, 7]: > 100 µM
- TGI ([4]; read-out: pTGI (converted)): > 100 µM
- GI50 (SF-268 [5]): > 100 µM
- LC50 (SF-268 [5]): > 100 µM
- TGI (SF-268 [5]; read-out: pTGI (converted)): > 100 µM
- GI50 (PC-3): 1.74 µM
- CC50 (PC-3; [7]): 19.1 µM
- TGI (PC-3; read-out: pTGI (converted)): 5.13 µM
- GI50 (RXF 393): 3.09 µM
- CC50 (RXF 393; [7]): > 100 µM
- TGI (RXF 393; read-out: pTGI (converted)): 17 µM
- CC50 (SK-MEL-2; [7]): > 100 µM
- TGI (SK-MEL-2; read-out: pTGI (converted)): > 100 µM
- GI50 (NCI-H322M): 35.5 µM
- LC50 (NCI-H322M): > 100 µM
- TGI (NCI-H322M; read-out: pTGI (converted)): > 100 µM
- GI50 (SK-MEL-28): 24.5 µM
- CC50 (SK-MEL-28; [7]): > 100 µM
- TGI (SK-MEL-28; read-out: pTGI (converted)): > 100 µM
- GI50 (MDA-MB-435): > 100 µM
- CC50 (MDA-MB-435; [7]): > 100 µM
- TGI (MDA-MB-435; read-out: pTGI (converted)): > 100 µM
- GI50 (COLO 205): 19.5 µM
- LC50 (50% net cell kill) (COLO 205): > 100 µM
- TGI (COLO 205; read-out: pTGI (converted)): > 100 µM
- GI50 (DU-145): 16.2 µM
- CC50 (DU-145; [7]): 69.2 µM
- TGI (DU-145; read-out: pTGI (converted)): 33.1 µM
- GI50 [6]: 3.98 µM
- LC50 [6]: > 100 µM
- TGI ([6]; read-out: pTGI (converted)): 85.1 µM
- GI50 (SNB-19): > 100 µM
- LC50 (SNB-19): > 100 µM
- TGI (SNB-19; read-out: pTGI (converted)): > 100 µM
